Data from ChEMBL document CHEMBL2375313, “Synthesis, in vitro antitumor evaluation and DNA-binding study of novel tetrahydroquinolines and some derived tricyclic and tetracyclic ring systems” (Eur J Med Chem, 2013).

Columns and labels:
Assay type in all cases: functional
HOP-92 = assay: Cytotoxicity against human HOP92 cells assessed as growth inhibition at 10 uM after 48 hrs by sulphorhodamine B assay; details: HOP-92, 48 h, read-out: GI
How it was run: (§1)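 NCI-60 one-dose screen per the NCI Drug Evaluation Branch protocol. Cells given a single 10 µM concentration with 48 h continuous exposure. Growth estimated by sulphorhodamine B protein assay. Result expressed as percentage growth inhibition relative to untreated growth.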

NCI-H23 = assay: Cytotoxicity against human NCI-H23 cells assessed as growth inhibition at 10 uM after 48 hrs by sulphorhodamine B assay; details: NCI-H23, 48 h, read-out: GI; how it was run: as §1
[1] = Cytotoxicity against human EKVX cells assessed as growth inhibition at 10 uM after 48 hrs by sulphorhodamine B assay; details: read-out: GI; how it was run: as §1
A549 = assay: Cytotoxicity against human A549 cells assessed as growth inhibition at 10 uM after 48 hrs by sulphorhodamine B assay; details: A549, 48 h, read-out: GI; how it was run: as §1
NCI/ADR-RES = assay: Cytotoxicity against human NCI/ADR-RES cells assessed as growth inhibition at 10 uM after 48 hrs by sulphorhodamine B assay; details: read-out: GI; how it was run: as §1
SNB-75 = assay: Cytotoxicity against human SNB75 cells assessed as growth inhibition at 10 uM after 48 hrs by sulphorhodamine B assay; details: SNB-75, 48 h, read-out: GI; how it was run: as §1
U-251 = assay: Cytotoxicity against human U251 cells assessed as growth inhibition at 10 uM after 48 hrs by sulphorhodamine B assay; details: U-251, 48 h, read-out: GI; how it was run: as §1
SNB-19 = assay: Cytotoxicity against human SNB19 cells assessed as growth inhibition at 10 uM after 48 hrs by sulphorhodamine B assay; details: SNB-19, 48 h, read-out: GI; how it was run: as §1
SF-295 = assay: Cytotoxicity against human SF295 cells assessed as growth inhibition at 10 uM after 48 hrs by sulphorhodamine B assay; details: SF-295, 48 h, read-out: GI; how it was run: as §1
DU-145 = assay: Cytotoxicity against human DU145 cells assessed as growth inhibition at 10 uM after 48 hrs by sulphorhodamine B assay; details: DU-145, 48 h, read-out: GI; how it was run: as §1
SF-268 = assay: Cytotoxicity against human SF268 cells assessed as growth inhibition at 10 uM after 48 hrs by sulphorhodamine B assay; details: SF-268, 48 h, read-out: GI; how it was run: as §1
PC-3 = assay: Cytotoxicity against human PC3 cells assessed as growth inhibition at 10 uM after 48 hrs by sulphorhodamine B assay; details: PC-3, 48 h, read-out: GI; how it was run: as §1
UACC-62 = assay: Cytotoxicity against human UACC62 cells assessed as growth inhibition at 10 uM after 48 hrs by sulphorhodamine B assay; details: UACC-62, 48 h, read-out: GI; how it was run: as §1
SK-MEL-2 = assay: Cytotoxicity against human SK-MEL-2 cells assessed as growth inhibition at 10 uM after 48 hrs by sulphorhodamine B assay; details: SK-MEL-2, 48 h, read-out: GI; how it was run: as §1
SK-MEL-5 = assay: Cytotoxicity against human SK-MEL-5 cells assessed as growth inhibition at 10 uM after 48 hrs by sulphorhodamine B assay; details: SK-MEL-5, 48 h, read-out: GI; how it was run: as §1
M14 = assay: Cytotoxicity against human M14 cells assessed as growth inhibition at 10 uM after 48 hrs by sulphorhodamine B assay; details: M14, 48 h, read-out: GI; how it was run: as §1
LOX IMVI = assay: Cytotoxicity against human LOXIMVI cells assessed as growth inhibition at 10 uM after 48 hrs by sulphorhodamine B assay; details: read-out: GI; how it was run: as §1
UO-31 = assay: Cytotoxicity against human UO31 cells assessed as growth inhibition at 10 uM after 48 hrs by sulphorhodamine B assay; details: UO-31, 48 h, read-out: GI; how it was run: as §1
CAKI-1 = assay: Cytotoxicity against human Caki1 cells assessed as growth inhibition at 10 uM after 48 hrs by sulphorhodamine B assay; details: CAKI-1, 48 h, read-out: GI; how it was run: as §1
RXF 393 = assay: Cytotoxicity against human RXF393 cells assessed as growth inhibition at 10 uM after 48 hrs by sulphorhodamine B assay; details: RXF 393, 48 h, read-out: GI; how it was run: as §1
ACHN = assay: Cytotoxicity against human ACHN cells assessed as growth inhibition at 10 uM after 48 hrs by sulphorhodamine B assay; details: read-out: GI; how it was run: as §1
SR = assay: Cytotoxicity against human SR cells assessed as growth inhibition at 10 uM after 48 hrs by sulphorhodamine B assay; details: read-out: GI; how it was run: as §1
A498 = assay: Cytotoxicity against human A498 cells assessed as growth inhibition at 10 uM after 48 hrs by sulphorhodamine B assay; details: A498, 48 h, read-out: GI; how it was run: as §1
RPMI-8226 = assay: Cytotoxicity against human RPMI8226 cells assessed as growth inhibition at 10 uM after 48 hrs by sulphorhodamine B assay; details: RPMI-8226, 48 h, read-out: GI; how it was run: as §1
MOLT-4 = assay: Cytotoxicity against human MOLT4 cells assessed as growth inhibition at 10 uM after 48 hrs by sulphorhodamine B assay; details: MOLT-4, 48 h, read-out: GI; how it was run: as §1
K562 = assay: Cytotoxicity against human K562 cells assessed as growth inhibition at 10 uM after 48 hrs by sulphorhodamine B assay; details: K562, 48 h, read-out: GI; how it was run: as §1
HL-60(TB) = assay: Cytotoxicity against human HL-60(TB) cells assessed as growth inhibition at 10 uM after 48 hrs by sulphorhodamine B assay; details: HL-60, 48 h, read-out: GI
How it was run: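 NCI-60 one-dose primary screen run to the Drug Evaluation Branch protocol. Cells are exposed to a single 10 µM concentration for 48 h continuously, and growth is read by SRB protein assay. Data are reported as percent growth of treated cells, expressed as % growth inhibition.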

SK-OV-3 = assay: Cytotoxicity against human SKOV3 cells assessed as growth inhibition at 10 uM after 48 hrs by sulphorhodamine B assay; details: SK-OV-3, 48 h, read-out: GI; how it was run: as §1
CCRF-CEM = assay: Cytotoxicity against human CCRF-CEM cells assessed as growth inhibition at 10 uM after 48 hrs by sulphorhodamine B assay; details: read-out: GI; how it was run: as §1
OVCAR-5 = assay: Cytotoxicity against human OVCAR5 cells assessed as growth inhibition at 10 uM after 48 hrs by sulphorhodamine B assay; details: OVCAR-5, 48 h, read-out: GI; how it was run: as §1
OVCAR-4 = assay: Cytotoxicity against human OVCAR4 cells assessed as growth inhibition at 10 uM after 48 hrs by sulphorhodamine B assay; details: OVCAR-4, 48 h, read-out: GI; how it was run: as §1
IGROV-1 = assay: Cytotoxicity against human IGROV1 cells assessed as growth inhibition at 10 uM after 48 hrs by sulphorhodamine B assay; details: IGROV-1, 48 h, read-out: GI; how it was run: as §1
T47D = assay: Cytotoxicity against human T47D cells assessed as growth inhibition at 10 uM after 48 hrs by sulphorhodamine B assay; details: read-out: GI; how it was run: as §1
Hs-578T = assay: Cytotoxicity against human Hs578T cells assessed as growth inhibition at 10 uM after 48 hrs by sulphorhodamine B assay; details: read-out: GI; how it was run: as §1
NCI-H522 = assay: Cytotoxicity against human NCI-H522 cells assessed as growth inhibition at 10 uM after 48 hrs by sulphorhodamine B assay; details: NCI-H522, 48 h, read-out: GI; how it was run: as §1
HT-29 = assay: Cytotoxicity against human HT-29 cells assessed as growth inhibition at 10 uM after 48 hrs by sulphorhodamine B assay; details: HT-29, 48 h, read-out: GI; how it was run: as §1
MCF7 = assay: Cytotoxicity against human MCF7 cells assessed as growth inhibition at 10 uM after 48 hrs by sulphorhodamine B assay; details: MCF7, 48 h, read-out: GI; how it was run: as §1
MDA-MB-435 = assay: Cytotoxicity against human MDA-MB-435 cells assessed as growth inhibition at 10 uM after 48 hrs by sulphorhodamine B assay; details: MDA-MB-435, 48 h, read-out: GI; how it was run: as §1
HCT-15 = assay: Cytotoxicity against human HCT15 cells assessed as growth inhibition at 10 uM after 48 hrs by sulphorhodamine B assay; details: HCT-15, 48 h, read-out: GI; how it was run: as §1
MDA-MB-468 = assay: Cytotoxicity against human MDA-MB-468 cells assessed as growth inhibition at 10 uM after 48 hrs by sulphorhodamine B assay; details: MDA-MB-468, 48 h, read-out: GI; how it was run: as §1
HCT-116 = assay: Cytotoxicity against human HCT116 cells assessed as growth inhibition at 10 uM after 48 hrs by sulphorhodamine B assay; details: HCT-116, 48 h, read-out: GI; how it was run: as §1

SMILES: COc1ccc(-c2c3c(nc4nc(C)[nH]c(=O)c24)C(C)CCC3)cc1 (stereo unspecified)
- inhibition of growth at 10 µM (HOP-92): 21.3%
- inhibition of growth at 10 µM (NCI-H23): < 10%
- inhibition of growth at 10 µM [1]: < 10%
- inhibition of growth at 10 µM (A549): 10%
- inhibition of growth at 10 µM (NCI/ADR-RES): < 10%
- inhibition of growth at 10 µM (SNB-75): < 10%
- inhibition of growth at 10 µM (U-251): < 10%
- inhibition of growth at 10 µM (SNB-19): < 10%
- inhibition of growth at 10 µM (SF-295): < 10%
- inhibition of growth at 10 µM (DU-145): < 10%
- inhibition of growth at 10 µM (SF-268): < 10%
- inhibition of growth at 10 µM (PC-3): 14.2%
- inhibition of growth at 10 µM (UACC-62): 14.8%
- inhibition of growth at 10 µM (SK-MEL-2): < 10%
- inhibition of growth at 10 µM (SK-MEL-5): 13.6%
- inhibition of growth at 10 µM (M14): < 10%
- inhibition of growth at 10 µM (LOX IMVI): 17.3%
- inhibition of growth at 10 µM (UO-31): < 10%
- inhibition of growth at 10 µM (CAKI-1): < 10%
- inhibition of growth at 10 µM (RXF 393): 12.5%
- inhibition of growth at 10 µM (ACHN): 11.3%
- inhibition of growth at 10 µM (SR): 46.8%
- inhibition of growth at 10 µM (A498): < 10%
- inhibition of growth at 10 µM (RPMI-8226): 21.8%
- inhibition of growth at 10 µM (MOLT-4): 23.3%
- inhibition of growth at 10 µM (K562): 11.2%
- inhibition of growth at 10 µM (HL-60(TB)): < 10%
- inhibition of growth at 10 µM (SK-OV-3): < 10%
- inhibition of growth at 10 µM (CCRF-CEM): 16.5%
- inhibition of growth at 10 µM (OVCAR-5): 11.4%
- inhibition of growth at 10 µM (OVCAR-4): < 10%
- inhibition of growth at 10 µM (IGROV-1): < 10%
- inhibition of growth at 10 µM (T47D): 18.2%
- inhibition of growth at 10 µM (Hs-578T): < 10%
- inhibition of growth at 10 µM (NCI-H522): 22%
- inhibition of growth at 10 µM (HT-29): < 10%
- inhibition of growth at 10 µM (MCF7): < 10%
- inhibition of growth at 10 µM (MDA-MB-435): 19%
- inhibition of growth at 10 µM (HCT-15): 11%
- inhibition of growth at 10 µM (MDA-MB-468): < 10%
- inhibition of growth at 10 µM (HCT-116): < 10%
